{"source": "the RNAGym collection of RNA variant scans (doi:10.1126/science.aae0568)", "parents": {"B1": {"name": "tRNA (parent)", "chain": "GUUCCGUUGGCGUAAUGGUAACGCGUCUCCCUCCUAAGGAGAAGACUGCGGGUUCGAGUCCCGUACGGAACG"}}, "note": "Variants at the floor of the assay were thinned out."}
{"variants_of": "B1", "assay": "yeast fitness relative to wild type (ratio to wild type); higher = fitter; tRNA-Arg(CCU), competitive growth, 37 C, YPD", "in_short": "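Amplicons of the tRNA-Arg(CCU) gene were sequenced, 100-nucleotide paired-end, from the start population and from each end population of a pooled yeast competition. The competition, in six parallel replicates, lasted 24 hours in YPD at 37°C. Fitness relative to wild type was calculated from changes in genotype frequencies. Genotypes had to have ≥ 100 starting reads, and estimates < 0.5 were set to 0.5.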"}
{"variant": "GUUGCGUUGGCGUAAUGGUAACGCGUCACCCUCCUAAGAAGAAGACUGCGGGUUCGAGUCCCGUUCGAAACG", "note": "[C4G U28A G39A A65U G68A]", "yeast fitness": "≤ 0.5"}
{"variant": "GUUGCGUUGGCGUAAUGGUAACGCGUCUCCCUCCUAAGGAGAAGACUGCGGGAUCGAGUCCCCUACGGAACG", "note": "[C4G U53A G63C]", "yeast fitness": "≤ 0.5"}
{"variant": "GUUGCGUUGGCGAAAUGGUAACGCGUCUCGCUCCUAAGGAGAAGACUGCGGGUUCGAGUCCCGUACGGAACG", "note": "[C4G U13A C30G]", "yeast fitness": "≤ 0.5"}
{"variant": "GUUGCGUUGGCGUAACGGUAACGCGUCUCCCUCCUAAGGAGAAAACUACCGGUUCGAGUCCCGUAGGGAACG", "note": "[C4G U16C G44A G48A G50C C66G]", "yeast fitness": "≤ 0.5"}
{"variant": "GUUUCGUUGGCGUUAUGGUAACGCGUCUCCCUCCUAAGGAGAAGACUGCGGGUUCGAGUCCCGUACGGUACG", "note": "[C4U A14U A69U]", "yeast fitness": 0.651}
{"variant": "GUUGCGUGGGCGUAAUGGUAACGAGUCUCCGUCCUAAGGAGAAGACUGCAGGUUCGAGUCCCGUACGGUACG", "note": "[C4G U8G C24A C31G G50A A69U]", "yeast fitness": "≤ 0.5"}
{"variant": "GUUGCGUUGGCGUAAUGGUAACGCGCCUCCCUCCUAAGGUGAAGACUGUGGGUUCGAGUCCCGUACGGAACG", "note": "[C4G U26C A40U C49U]", "yeast fitness": "≤ 0.5"}
{"variant": "GUUUCGUUGGCGUCAUGGUAACGCGUCUCCCUCCUAAGGAGAAAACUGCGGGUACGAGUCCCGUACGGAUCG", "note": "[C4U A14C G44A U54A A70U]", "yeast fitness": "≤ 0.5"}
{"variant": "GUUUCGUUGGCGUGAUGGUAACGCGUCUCCCUCCUAAGGAGAAGACUCCGGGUUCGAGUCCCGUACGGAACG", "note": "[C4U A14G G48C]", "yeast fitness": 0.659}
{"variant": "GUUGCGUUGGCGAAAUGGUAACGCGUCUCCCUCCUAAGGAGAAGACUGCGGGAUCGAGUCCCGUGCGGAACG", "note": "[C4G U13A U53A A65G]", "yeast fitness": "≤ 0.5"}
{"variant": "GUUUCGUUGGCGUGAUGGUAACGCGUCUCCCUCCUAAGGUGAAGACUGCGGGUUCGAGUCCCGUACGGAACG", "note": "[C4U A14G A40U]", "yeast fitness": 0.593}
{"variant": "GUUGCGUUGGCGUAAUGGUAACGCGUCUCCCUCCUAAGGAGAAGACUGCGGGUUCGAGGCCCGUACGGAACG", "note": "[C4G U59G]", "yeast fitness": 0.653}
{"variant": "GUUGCGUUGGCGUAAUGGUAACGCGUCUCCCUCCCAAGGAGAAGACUGUGGGUUCGAGUCCCGUACGGAACG", "note": "[C4G U35C C49U]", "yeast fitness": 0.533}
{"variant": "GUUGCGUUGGCGUAAGGGUAACGCGUCUCUCUCAUAAGGAGAAGACUGCGGGGUCGAGUCCCGUACGGACCG", "note": "[C4G U16G C30U C34A U53G A70C]", "yeast fitness": "≤ 0.5"}
{"variant": "GUUGCGUUGGCGUAACGGUAACGCGUCUCCUUCCUAAGGAGAAGACUGCGGGUUCGAGUCCCGUACGGAUCG", "note": "[C4G U16C C31U A70U]", "yeast fitness": "≤ 0.5"}
{"variant": "GUUGCGUUGGCGUAACGGUAACGCGUCUCCCUCCUAAGGAGAAGACUGCGGGUUCGAGUCCCGUACGGAACG", "note": "[C4G U16C]", "yeast fitness": 0.806}
{"variant": "GUUGCGUUGGCGUAAAGGUAACGCGUCUCCCUCCUAAGGAGAAGACUGCGGGUUCGAGUCCCGUACGGAACG", "note": "[C4G U16A]", "yeast fitness": 0.9}
{"variant": "GUUGCGUUGGCGUAAUGGUAACGCGUCUCCCUCCCAAGGAGAAGACUGCGGGUUAGAGUCCCGUACGGUACG", "note": "[C4G U35C C55A A69U]", "yeast fitness": "≤ 0.5"}
{"variant": "GUUGCGUUGGCGUAAUGGCAACGCGUCUCCCUCCUAAGGAGAAGACUGCGGGUUCGAGUCCUAUACGGAACG", "note": "[C4G U19C C62U G63A]", "yeast fitness": 0.545}
{"variant": "GUUUCGUUGGCGUUAUGGUAACGCGUCUCCCUCCUAAGGAGAAGACUGCGGGUUCGAGUCCCGUACGGAACG", "note": "[C4U A14U]", "yeast fitness": 0.611}
{"variant": "GUUGCGUUGGCGUAAGGGUAACGCGUCUCCCUCCUAAGGAGAAGACUACGGGUUCGGGUCCCGUACGGUACG", "note": "[C4G U16G G48A A57G A69U]", "yeast fitness": "≤ 0.5"}
{"variant": "GUUGCGUUGGCGUAAUGGUAACGCGACUCUCUCCUAAGGAGAAGACUACGGGUAGGAGUCCCGUUCGGAACG", "note": "[C4G U26A C30U G48A U54A C55G A65U]", "yeast fitness": "≤ 0.5"}
{"variant": "GUUUCGUUGGCGUCAUGGUAACGCGUCUCCCUCCUAAGGAGAAGACUGCGGGUUUGACUCCCGUACGGAACG", "note": "[C4U A14C C55U G58C]", "yeast fitness": 0.595}
{"variant": "GUUGCGUUGGCGGAAUGGUAACGCGUCUCCCUCCUAAGGAGAAGACUGCGGGUUCGAGUCCCGUAUGGAACG", "note": "[C4G U13G C66U]", "yeast fitness": 0.564}
{"variant": "GUUGCGUGAGUGUAAUGGUAACGCGUCUCCCUCCUAAGGAGAAGACUGCGGGUUCGAGUCCCGUACGGAACG", "note": "[C4G U8G G9A C11U]", "yeast fitness": 0.562}
{"variant": "GUUGCGUUGGCGUAAAGGUAACGCGUCUCCCUCCAAAGGAGAAGACUGCGGGUUCGAGUCGCGUACGGAACG", "note": "[C4G U16A U35A C61G]", "yeast fitness": 0.882}
{"variant": "GUUUCGUUGGCGUGAUGGUAACGCGUCUCCCUCCUAAGGAGAAGCCUGCGGGUUCGAGUCCCCUACGGAACG", "note": "[C4U A14G A45C G63C]", "yeast fitness": "≤ 0.5"}
{"variant": "GUUUCGUUGGCGUGAUGGUAACGCGUCUCCCUCCUAAGGAGAAGACUGCGGGUUCGAGUCCCGUACGGAUCG", "note": "[C4U A14G A70U]", "yeast fitness": 0.787}
{"variant": "GUUGCGUUGGCGUAAAGGUAACGCGUCUCCCUCCUCAGGAGAAGACUGCGGGUUCGAGUCCCGUACGGAACG", "note": "[C4G U16A A36C]", "yeast fitness": 0.579}
{"variant": "GUUGCGUUGGCGAAAUGGUACCGCGUCUCCCUCCUAAGGAGAUGGCUGCGGGUUCGAGUCCCGUACGGAACG", "note": "[C4G U13A A21C A43U A45G]", "yeast fitness": 0.559}
{"variant": "GUUUCGUUGGCGUCAUGGUAACGCGUCUCCCUCCUAAGCAGAAGACUGCGGGUUCGAGUCCCGUACGGAACG", "note": "[C4U A14C G39C]", "yeast fitness": "≤ 0.5"}
{"variant": "GUUGCGUUGGCGUAAAGGUAACGCGUCUCCCUCCUCAGGAGAAGACUGCGGGUUCGCGUCACGCACGGAACG", "note": "[C4G U16A A36C A57C C61A U64C]", "yeast fitness": "≤ 0.5"}
{"variant": "GUUGCGUUGGCGUAAUGGUAACGCGUCCCCCUCCUAAGGAGAAGACUGCGGGUUCGAGUCCCGUAUGGAACG", "note": "[C4G U28C C66U]", "yeast fitness": 0.524}
{"variant": "GUUGCGUUGGCGAAAUCGUAACGCGUCUCUCUCCUAAGGAGAAGACUGCGGGUUCGAGUCCCGUACGGAACG", "note": "[C4G U13A G17C C30U]", "yeast fitness": 0.657}
{"variant": "GUUGCGUUGGCGAAAUGGUAACGCGUCUCCCUCCUAAGGAGAAGACUGCGGGUUCGAGUCCCAUACGGAACG", "note": "[C4G U13A G63A]", "yeast fitness": "≤ 0.5"}
{"variant": "GUUGCGUUGGCGUAAUGGUAACGCGUCACCGUCCUAAGGAGAAGACUGCGGGUUCGGGUCCUGUACGGAACG", "note": "[C4G U28A C31G A57G C62U]", "yeast fitness": 0.532}
{"variant": "GUUUCGUUGGCGUGAUGGUAACGCGUCUCCCUCAUAAGGAGAAGACUGCGGGUUCGAGUCCCGUACGGAACG", "note": "[C4U A14G C34A]", "yeast fitness": "≤ 0.5"}
{"variant": "GUUUCGUUGGCGUUAUGGUACCGCGUCUCCCUCCUAAGGAGAAGCCUGCGGGUUCGAGUCCCGUACGGUACG", "note": "[C4U A14U A21C A45C A69U]", "yeast fitness": "≤ 0.5"}
